CendR NRP1 mod – NRP-1/CendR interaction modulation. O14786. FAM-RPARPAR peptide binding to NRP-1, fluorescence polarization. inhibition, % at 25 µM. actives 0.85% (n = 360,000). AID 602438;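 active = inhibition or corrected inhibition above about 18%, plus a signal ratio from 0.5 to 1.5, limit read from the data, passing the limit was not always enough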
FAS TE block – inhibitors of human fatty acid synthase thioesterase domain. P49327. recombinant FAS-TE, OMFH fluorogenic substrate, fluorescence endpoint. inhibition, % at 15 µM. actives 0.67% (n = 360,000);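 active = compounds whose normalised, plate-corrected inhibition of enzyme fluorescence in the single-dose primary screen is 50% or more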;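 also: 0% = DMSO with enzyme and 100% = substrate without enzyme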
ADAM17 inh – inhibits human ADAM17; P78536; recombinant ADAM17, EDANS/DABCYL FRET peptide cleavage; inhibition, % at 6.95 µM; actives 0.83% (n = 370,000); AID 720648;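 active = inhibition above the mean of compounds lying between control limits plus 3 SD, set per campaign, cut at about 8.5% in these data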;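 also: 0% = DMSO-only wells as the low control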
CaV13 ICDI inh – Primary screen for inhibitors of IQ motif and Ca2+-dependent inactivation inhibitor domain binding in CACNA1D, Förster resonance energy transfer in living cells, …; HEK cells, CFP/YFP FRET ICDI-IQ, plate reader, 10 min; percent FRET-ratio fall versus neutral wells; inhibition, % at 12.3 µM; actives 0.098% (n = 340,000); AID 743397;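 active = mean replicate inhibition of at least 30% and at least 1% of replicates passing that level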;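 also: 0% = median of the neutral control wells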
Arr AP2 block – inhibitors of human beta-arrestin and AP2 interaction. FITC-arrestin peptide / GST-AP2 beads, flow cytometry; AP2 beta2 appendage carries R879A mutation. inhibition, % at 10 µM. actives 0.31% (n = 340,000). AID 504490;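 active = inhibition above a set limit, near 3 SD of compounds lacking own fluorescence, cut at about 54% in these data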;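 also: plate controls were DMSO wells for no effect and 5 µM unlabelled arrestin peptide for full effect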
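Test system: GST-tagged AP2 beta2-adaptin appendage (R879A) on 4 µm glutathione beads; also added: fluorescein-tagged arrestin peptide at 50 nM final; timing: 12 min plus 1 h, RT; signal: flow cytometry, FL1 (488/535 nm); read-out: percent drop in bead-associated FITC signal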
ADAM10 inh – inhibits human ADAM10; O14672; inhibition, % at 7 µM; AID 720582; actives 0.62% (n = 370,000); recombinant ADAM10, EDANS/DABCYL FRET peptide cleavage, 3 h;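 active = inhibition above a per-campaign cutoff equal to the mean of compounds falling between control-based bounds plus 3 SD, cut at about 20% in these data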;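 also: 0% = DMSO wells while the 100% control is not disclosed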
Target sequence (O14672 214-748 limits assumed): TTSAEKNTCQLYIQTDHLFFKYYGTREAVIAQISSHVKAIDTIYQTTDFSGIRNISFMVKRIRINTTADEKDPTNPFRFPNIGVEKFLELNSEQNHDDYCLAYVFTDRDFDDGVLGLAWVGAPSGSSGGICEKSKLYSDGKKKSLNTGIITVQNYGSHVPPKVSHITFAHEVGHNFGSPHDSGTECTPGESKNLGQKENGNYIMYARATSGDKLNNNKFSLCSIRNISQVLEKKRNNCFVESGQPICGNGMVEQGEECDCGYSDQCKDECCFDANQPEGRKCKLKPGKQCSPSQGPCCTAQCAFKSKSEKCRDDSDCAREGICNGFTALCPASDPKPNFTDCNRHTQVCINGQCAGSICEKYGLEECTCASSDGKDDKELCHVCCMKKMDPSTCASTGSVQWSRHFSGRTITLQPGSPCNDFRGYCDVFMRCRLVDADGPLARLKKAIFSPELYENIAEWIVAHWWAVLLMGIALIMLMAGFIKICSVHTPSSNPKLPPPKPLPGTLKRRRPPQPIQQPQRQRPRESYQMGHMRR
ADAM10 ctr – counter-screen for ADAM17 exosite inhibitors: inhibitors of human ADAM10; actives 47% (n = 2,900); recombinant ADAM10, EDANS/DABCYL FRET peptide cleavage, 3 h; inhibition, % at 6.95 µM; shares compounds with ADAM17 inh;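 active = mean inhibition over the triplicate runs exceeds the activity threshold set in the earlier primary screen, cut at about 20% in these data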;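 also: 0% = DMSO wells and 100% = marimastat wells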
ADAM17 confirm – confirmation of inhibitors of human ADAM17. shares compounds with ADAM17 inh. recombinant ADAM17, EDANS/DABCYL QFRET peptide cleavage. inhibition, % at 6.95 µM. actives 65% (n = 2,900). AID 743257;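 active = mean inhibition across replicates above the hit cutoff set in the primary screen, cut at about 8.5% in these data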;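 also: 0% = DMSO wells and 100% = marimastat wells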
* hit, by the source's call. This is a sample that favours compounds with a hit; in the whole collection about 2.9% have one here.

Screening O=C(COc1ccc(Cl)cc1Cl)NCCCCc1ccccc1 returned CendR NRP1 mod 0, FAS TE block 31, ADAM17 inh 18*, CaV13 ICDI inh -4, Arr AP2 block 4, ADAM10 inh 17, ADAM10 ctr 31* and ADAM17 confirm 13*.
COc1ccc(NC(=O)N(C)C[C@H]2Oc3ccc(NC(=O)Nc4ccc(C(F)(F)F)cc4)cc3C(=O)N([C@H](C)CO)C[C@@H]2C)cc1 was read as CendR NRP1 mod 5, FAS TE block 2, ADAM17 inh 8.7*, CaV13 ICDI inh -2, Arr AP2 block 6, ADAM10 inh 14, ADAM10 ctr 36* and ADAM17 confirm 18*.
`CCN(CC)C(=O)C1CCCN(c2ccc([N+](=O)[O-])cc2/C=N/NC(=O)c2ccc([N+](=O)[O-])cc2)C1` (centres undefined) gave CendR NRP1 mod -5, FAS TE block 44, ADAM17 inh -1, CaV13 ICDI inh -4, Arr AP2 block 29 and ADAM10 inh -18.
For COC(=O)[C@]12CCCCC=C1N(Cc1cccc3ccccc13)C(=O)[C@H](CC(=O)NCc1cccc3ccccc13)C2 the results were CendR NRP1 mod -9, FAS TE block 24, ADAM17 inh 12*, CaV13 ICDI inh -9, ADAM10 inh 16, ADAM10 ctr 23* and ADAM17 confirm 12*.
Cc1ccc(C)c(Cn2nnc3c(=O)[nH]c(C4CCCN(C(=O)CC(C)C)C4)nc32)c1 (centres undefined) was read as CendR NRP1 mod 9, FAS TE block -4, CaV13 ICDI inh -8 and Arr AP2 block 1.
Screening Cc1ccc(N(CC(=O)Nc2ccc3c(c2)OCCO3)S(=O)(=O)c2c(C)noc2C)cc1 returned CendR NRP1 mod 2, FAS TE block 5, ADAM17 inh 5, Arr AP2 block 2 and ADAM10 inh 14.
COC(=O)CCC(=O)OC1(C)C(=O)C=C2C=C(C3CC3)N(CCN3CCOCC3)C=C2C1=O (centres undefined) was read as CendR NRP1 mod 16, FAS TE block 4, ADAM17 inh -6, CaV13 ICDI inh -4, Arr AP2 block 24 and ADAM10 inh -3.
For NC(CCc1ccccc1)c1csc(Nc2nccc(C(F)(F)F)n2)n1 (centres undefined) the results were CendR NRP1 mod -10, FAS TE block -10, ADAM17 inh 1, CaV13 ICDI inh -5 and ADAM10 inh -6.
`COc1ccccc1C(=O)NC1CCCCN(Cc2cccc(Cl)c2)C1=O` (centres undefined) gave ADAM17 inh 0 and ADAM10 inh 1.
Screening CC(C)c1cc(Cn2c3ccccc3c(=O)n2C(C)Cn2cc(C3=CCCCC3)nn2)on1 (centres undefined) returned CendR NRP1 mod -6, ADAM17 inh -61 and ADAM10 inh -261.
For O=C(NCCn1cc(SCc2ccccc2)c2ccccc21)c1ccccc1F the results were CendR NRP1 mod 8, FAS TE block 28, ADAM17 inh 10*, CaV13 ICDI inh -5, Arr AP2 block 12, ADAM10 inh 16, ADAM10 ctr 12 and ADAM17 confirm 9.2*.
`Cc1ccc(NC(=O)C(OC(=O)c2ccccc2Cl)c2ccccc2)cc1Cl` (centres undefined) gave CendR NRP1 mod -6, FAS TE block 39, ADAM17 inh 9.3*, CaV13 ICDI inh -2, Arr AP2 block -4, ADAM10 inh 15, ADAM10 ctr 31* and ADAM17 confirm 21*.
For CC[C@@H]1C(c2cccc(C)c2)=NN(c2ccccc2)[C@H]1C(=O)N1CCOC1=O the results were CendR NRP1 mod -13, FAS TE block 16, ADAM17 inh -17, CaV13 ICDI inh -8, Arr AP2 block 2 and ADAM10 inh -68.
For Cc1cc(C(=O)N/N=C\c2cc(C(C)(C)C)ccc2O)n[nH]1 the results were CendR NRP1 mod 4, FAS TE block 5 and Arr AP2 block 2.
CCOC(=O)C1(C)CCCCCN1C(=O)c1ccc(OC)c(C(F)(F)F)c1 (centres undefined) was read as CendR NRP1 mod -2, FAS TE block 2, ADAM17 inh 8.7*, CaV13 ICDI inh -4, ADAM10 inh 6, ADAM10 ctr -3 and ADAM17 confirm -2.
Screening C[C@@H]1CN([C@H](C)CO)C(=O)c2c(c3ccccc3n2C)-c2ccccc2CO[C@H]1CN(C)Cc1ccc(-c2ccccc2)cc1 returned CendR NRP1 mod -2, FAS TE block 15, ADAM17 inh 8.9*, CaV13 ICDI inh -5, ADAM10 inh 8, ADAM10 ctr 17 and ADAM17 confirm 8.
For OCCOCCn1c(C2CCCN2c2nc(-c3ccc(F)cc3)cs2)nc2cc(C(F)(F)F)ccc21 (centres undefined) the results were CendR NRP1 mod 1, FAS TE block 18, ADAM17 inh 9.9*, CaV13 ICDI inh -10, Arr AP2 block 15, ADAM10 inh 12, ADAM10 ctr 7 and ADAM17 confirm 7.
CN1CCCc2cc(C=O)ccc21 was read as CendR NRP1 mod 1, FAS TE block -8, ADAM17 inh -6, CaV13 ICDI inh -3, Arr AP2 block 21 and ADAM10 inh -5.
For O=C(CN1C(=O)S/C(=C\c2ccc(F)cc2)C1=O)Nc1cccc(S(=O)(=O)NCc2ccco2)c1 the results were CendR NRP1 mod 8, FAS TE block 33, ADAM17 inh 9.2*, CaV13 ICDI inh -2, Arr AP2 block 12, ADAM10 inh 9, ADAM10 ctr 21* and ADAM17 confirm 12*.
`COC(=O)c1cc(F)c(-n2cncn2)c(F)c1` gave CendR NRP1 mod -1, FAS TE block -6, ADAM17 inh -2, CaV13 ICDI inh -7, Arr AP2 block -3 and ADAM10 inh -1.
COc1ccccc1OCCNC(=O)CN1C(=O)NC2(CCCC2)C1=O was read as CendR NRP1 mod 5, FAS TE block -4, ADAM17 inh 9.3*, CaV13 ICDI inh -6, Arr AP2 block 7, ADAM10 inh -1, ADAM10 ctr 8 and ADAM17 confirm 8.
`O=C(CSc1nc2cc(Cl)ccc2s1)c1cc2ccccc2o1` gave CendR NRP1 mod -4, FAS TE block 21, ADAM17 inh 12*, CaV13 ICDI inh -7, Arr AP2 block 20, ADAM10 inh 17, ADAM10 ctr 5 and ADAM17 confirm 5.
For O=C(CSc1nc2cc(Cl)ccc2s1)Nc1cccc(S(=O)(=O)N2CCOCC2)c1 the results were CendR NRP1 mod -4, FAS TE block 32, ADAM17 inh 11*, CaV13 ICDI inh -4, Arr AP2 block -12, ADAM10 inh 20, ADAM10 ctr 20* and ADAM17 confirm 10*.
`Clc1ccccc1C(c1nnnn1Cc1ccco1)N1CCN(Cc2ccco2)CC1` (centres undefined) gave CendR NRP1 mod 13, FAS TE block 4, ADAM17 inh 9.2*, CaV13 ICDI inh -3, Arr AP2 block 8, ADAM10 inh 13, ADAM10 ctr -15 and ADAM17 confirm -1.

High-throughput results (PubChem BioAssay)
